Laboratory results reported in ChEMBL document CHEMBL5058577, “EUbOPEN Chemogenomics Library 2 (Multiplex)” (2022).

Tested on: Fibroblast
Test: Multiplex assay against human fibroblast
Format: toxicity, cell-based
Procedure, shortened: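 At seeding, live cells were stained with Hoechst33342, BioTracker Green Microtubule Cytoskeleton Dye, MitoTracker Red and Annexin V Alexa Fluor 680. After compound addition they were imaged on a CQ1 microscope at 37°C and 5% CO2, and CellPathfinder machine-learning gating sorted them into Hoechst high-intensity objects or normal cells, with normal cells further split into healthy, pyknosed or fragmented nuclei and pyknosed cells into mitotic or apoptotic. Tubulin, mitochondrial-mass and membrane-permeability phenotypes are given as per cents of cells with healthy nuclei.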

[1] = 12 h, 1 µM, compound concentration 1 uM, replicate 1
[2] = 12 h, 1 µM, compound concentration 1 uM, replicate 2
[3] = 12 h, 10 µM, compound concentration 10 uM, replicate 1
[4] = 12 h, 10 µM, compound concentration 10 uM, replicate 2
[5] = 24 h, 1 µM, compound concentration 1 uM, replicate 1
[6] = 24 h, 1 µM, compound concentration 1 uM, replicate 2
[7] = 24 h, 10 µM, compound concentration 10 uM, replicate 1
[8] = 24 h, 10 µM, compound concentration 10 uM, replicate 2
[9] = 48 h, 1 µM, compound concentration 1 uM, replicate 1
[10] = 48 h, 1 µM, compound concentration 1 uM, replicate 2
[11] = 48 h, 10 µM, compound concentration 10 uM, replicate 1
[12] = 48 h, 10 µM, compound concentration 10 uM, replicate 2

## CNC[C@H](O)c1ccc(O)c(O)c1 [EPINEPHRINE]
[1]
  Population Apoptotic (%): 36%
  Population Fragmented Nuclei (%): 17%
  Population Healthy Nuclei (%): 66%
  Population Hoechst High Intensity Objects (%): 1%
  Population Membrane Permeable-Phenotype (%): 1%
  Population Mitochondria Different-Phenotype (%): 3%
  Population Mitotic Cells (%): 63%
  Population Normal (%): 98%
  Population Pyknosed Nuclei (%): 16%
  Population Tubulin-Different-Phenotype (%): 15%
[2]
  Population Apoptotic (%): 40%
  Population Fragmented Nuclei (%): 38%
  Population Healthy Nuclei (%): 44%
  Population Membrane Permeable-Phenotype (%): 13%
  Population Mitochondria Different-Phenotype (%): 7%
  Population Mitotic Cells (%): 60%
  Population Pyknosed Nuclei (%): 17%
  Population Tubulin-Different-Phenotype (%): 42%
[3]
  Population Apoptotic (%): 40%
  Population Fragmented Nuclei (%): 18%
  Population Healthy Nuclei (%): 61%
  Population Hoechst High Intensity Objects (%): 3%
  Population Membrane Permeable-Phenotype (%): 1%
  Population Mitochondria Different-Phenotype (%): 6%
  Population Mitotic Cells (%): 60%
  Population Normal (%): 96%
  Population Pyknosed Nuclei (%): 20%
  Population Tubulin-Different-Phenotype (%): 23%
[4]
  Population Apoptotic (%): 32%
  Population Fragmented Nuclei (%): 39%
  Population Healthy Nuclei (%): 37%
  Population Hoechst High Intensity Objects (%): 7%
  Population Membrane Permeable-Phenotype (%): 12%
  Population Mitochondria Different-Phenotype (%): 8%
  Population Mitotic Cells (%): 67%
  Population Normal (%): 92%
  Population Pyknosed Nuclei (%): 23%
  Population Tubulin-Different-Phenotype (%): 55%
[5]
  Population Apoptotic (%): 54%
  Population Fragmented Nuclei (%): 12%
  Population Healthy Nuclei (%): 70%
  Population Hoechst High Intensity Objects (%): 0%
  Population Membrane Permeable-Phenotype (%): 0%
  Population Mitochondria Different-Phenotype (%): 3%
  Population Mitotic Cells (%): 45%
  Population Normal (%): 99%
  Population Pyknosed Nuclei (%): 16%
  Population Tubulin-Different-Phenotype (%): 11%
[6]
  Population Apoptotic (%): 23%
  Population Fragmented Nuclei (%): 38%
  Population Healthy Nuclei (%): 47%
  Population Hoechst High Intensity Objects (%): 3%
  Population Membrane Permeable-Phenotype (%): 12%
  Population Mitochondria Different-Phenotype (%): 6%
  Population Mitotic Cells (%): 76%
  Population Normal (%): 96%
  Population Pyknosed Nuclei (%): 14%
  Population Tubulin-Different-Phenotype (%): 32%
[7]
  Population Apoptotic (%): 65%
  Population Fragmented Nuclei (%): 16%
  Population Healthy Nuclei (%): 60%
  Population Hoechst High Intensity Objects (%): 3%
  Population Membrane Permeable-Phenotype (%): 0%
  Population Mitochondria Different-Phenotype (%): 5%
  Population Mitotic Cells (%): 34%
  Population Normal (%): 96%
  Population Pyknosed Nuclei (%): 23%
  Population Tubulin-Different-Phenotype (%): 21%
[8]
  Population Apoptotic (%): 38%
  Population Fragmented Nuclei (%): 39%
  Population Healthy Nuclei (%): 44%
  Population Membrane Permeable-Phenotype (%): 12%
  Population Mitochondria Different-Phenotype (%): 4%
  Population Mitotic Cells (%): 61%
  Population Pyknosed Nuclei (%): 15%
  Population Tubulin-Different-Phenotype (%): 51%
[9]
  Population Apoptotic (%): 50%
  Population Fragmented Nuclei (%): 17%
  Population Healthy Nuclei (%): 67%
  Population Hoechst High Intensity Objects (%): 1%
  Population Membrane Permeable-Phenotype (%): 0%
  Population Mitochondria Different-Phenotype (%): 6%
  Population Mitotic Cells (%): 50%
  Population Normal (%): 98%
  Population Pyknosed Nuclei (%): 15%
  Population Tubulin-Different-Phenotype (%): 23%
[10]
  Population Apoptotic (%): 38%
  Population Fragmented Nuclei (%): 41%
  Population Healthy Nuclei (%): 48%
  Population Membrane Permeable-Phenotype (%): 6%
  Population Mitochondria Different-Phenotype (%): 5%
  Population Mitotic Cells (%): 61%
  Population Pyknosed Nuclei (%): 10%
  Population Tubulin-Different-Phenotype (%): 45%
[11]
  Population Apoptotic (%): 77%
  Population Fragmented Nuclei (%): 20%
  Population Healthy Nuclei (%): 65%
  Population Hoechst High Intensity Objects (%): 2%
  Population Membrane Permeable-Phenotype (%): 2%
  Population Mitochondria Different-Phenotype (%): 4%
  Population Mitotic Cells (%): 22%
  Population Normal (%): 97%
  Population Pyknosed Nuclei (%): 13%
  Population Tubulin-Different-Phenotype (%): 32%
[12]
  Population Apoptotic (%): 37%
  Population Fragmented Nuclei (%): 50%
  Population Healthy Nuclei (%): 44%
  Population Hoechst High Intensity Objects (%): 3%
  Population Membrane Permeable-Phenotype (%): 6%
  Population Mitochondria Different-Phenotype (%): 3%
  Population Mitotic Cells (%): 62%
  Population Normal (%): 96%
  Population Pyknosed Nuclei (%): 5%
  Population Tubulin-Different-Phenotype (%): 46%
